Broadly, the logP is the decadic logarithm of the partition coefficient of the neutral form, usually between octanol and water.

Consider 19 compounds from ChEMBL document CHEMBL1143755, “Food web-specific biomagnification of persistent organic pollutants” (Science, 2007).

A value given as a limit tells only on which side of the number the result lay.

The species named for one data set is Homo sapiens. The data set is described as follows: Biomagnification factors in human. It is filed as ADME, organism-based. Particulars: in vivo. Put shortly: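 Modelled, not measured: a bioaccumulation model using fugacity D-values (respiration, diet, faeces, urine, metabolism, lactation, growth) gives BMF as fB/fD or CB/CD relative to diet. The Inuit diet is taken as Arctic fish and wildlife (caribou, ringed seal, walrus, beluga) plus southern Canadian agricultural foods, the latter simulated from Great Lakes food chains. KOA is evaluated at 37 °C.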

Data set [1] can be described thus: Octanol-air partition coefficient, log KOA of the compound. It is filed as physicochemical.
The nature of data set [2]: Biomagnification factors in Diporeia. It is filed as ADME.
The nature of data set [3]: Octanol-water partition coefficient, log KOW of the compound. It is filed as physicochemical.

As for `Cc1c([N+](=O)[O-])c(C)c([N+](=O)[O-])c(C(C)(C)C)c1[N+](=O)[O-]`, the results for the BMF (in the data set filed under Homo sapiens; in data set [2]) were 89 and under 1, respectively. In addition, in data set [1], the “log KOA” value worked out at 8.9. For the same compound, the logP in data set [3] (read-out: LogP) was determined as 4.1.

For `Brc1ccc(Oc2ccc(Br)cc2Br)c(Br)c1`, the BMF turned out to be 98 in the data set listed under Homo sapiens and 2.2 in data set [2]. In addition, in data set [1], the “log KOA” value is reported as 9.8. The logP in data set [3] (read-out: LogP) is 6.

For `Brc1c(Br)c(Br)c(Oc2c(Br)c(Br)c(Br)c(Br)c2Br)c(Br)c1Br`, the BMF in the data set filed under Homo sapiens was 8; in data set [2] it was 1. Besides, the “log KOA” value in data set [1] is listed as 13.1. The logP in data set [3] came out at 9.9.

For the compound `Brc1ccc(Oc2cc(Br)c(Br)cc2Br)c(Br)c1`, the BMF in the data set listed under Homo sapiens is 98; in data set [2], 2.5. The “log KOA” value in data set [1] worked out at 11.2. Further, in data set [3] (read-out: LogP), the logP was determined as 6.8.

As to `Clc1cc(Cl)c(-c2cc(Cl)c(Cl)c(Cl)c2Cl)cc1Cl`, the BMF was 95 in the data set filed under Homo sapiens and 2.5 in data set [2]. Also, in data set [1], the “log KOA” value was found to be 10.9. In addition, the logP in data set [3] (read-out: LogP) was 7.5.

Regarding `O=S1OC[C@@H]2[C@H](CO1)[C@@]1(Cl)C(Cl)=C(Cl)[C@@]2(Cl)C1(Cl)Cl` (stereo partly specified), the BMF in the data set filed under Homo sapiens is reported as 23; in data set [2], under 1. Further, the “log KOA” value in data set [1] was 7.1. Besides, the logP in data set [3] (read-out: LogP) is 3.7.

`Clc1cc(Cl)c(Cl)cc1Cl`: the BMF was 5.9 in the data set listed under Homo sapiens and under 1 in data set [2]. Moreover, in data set [1], the “log KOA” value was determined as 6.3. Further, in data set [3] (read-out: LogP), the logP was 4.7.

As for `Clc1cc(Cl)cc(Cl)c1` [1,3,5-TRICHLOROBENZENE], the BMF (in the data set filed under Homo sapiens; in data set [2]) was under 1 each time. Further, the “log KOA” value in data set [1] came out at 4.7. Moreover, the logP in data set [3] (read-out: LogP) is 3.5.

`Clc1cc(Cl)c(-c2cc(Cl)c(Cl)cc2Cl)cc1Cl` [2,2',4,4',5,5'-HEXACHLOROBIPHENYL]: the BMF in the data set filed under Homo sapiens turned out to be 96; in data set [2] it was 2.5. Besides, the “log KOA” value in data set [1] was found to be 9.6. In addition, in data set [3] (read-out: LogP), the logP was found to be 7.5.

In the case of `Cl[C@H]1[C@H](Cl)[C@@H](Cl)[C@H](Cl)[C@@H](Cl)[C@@H]1Cl` [BETA-HEXACHLOROCYCLOHEXANE], the BMF was 84 in the data set filed under Homo sapiens and under 1 in data set [2]. In addition, in data set [1], the “log KOA” value was found to be 8.9. Moreover, in data set [3] (read-out: LogP), the logP was 3.8.

In the case of `OC(c1ccc(Cl)cc1)(c1ccc(Cl)cc1)C(Cl)(Cl)Cl` [DICOFOL], the BMF in the data set listed under Homo sapiens is on record as 76; in data set [2], under 1. For the same compound, the “log KOA” value in data set [1] was found to be 8.9. Moreover, the logP in data set [3] (read-out: LogP) is 3.5.

As to `ClC1=C(Cl)[C@]2(Cl)[C@@H]3[C@@H]4C[C@@H]([C@H]5O[C@@H]45)[C@@H]3[C@@]1(Cl)C2(Cl)Cl` [DIELDRIN], the BMF in the data set filed under Homo sapiens stood at 93; in data set [2], 1.7. Moreover, the “log KOA” value in data set [1] came out at 8.8. For the same compound, the log partition coefficient (logP) in data set [3] (read-out: LogP) was found to be 5.4.

Turning to `ClC(Cl)=C(Cl)C(Cl)=C(Cl)Cl` [HEXACHLOROBUTADIENE], the BMF (in the data set listed under Homo sapiens; in data set [2]) was under 1 each time. For the same compound, in data set [1], the “log KOA” value is listed as 3.9. Further, in data set [3] (read-out: LogP), the logP is 4.5.

As for `ClC1(Cl)C2(Cl)C3(Cl)C4(Cl)C(Cl)(Cl)C5(Cl)C3(Cl)C1(Cl)C5(Cl)C24Cl` (stereo unspecified) [MIREX], the BMF in the data set listed under Homo sapiens was determined as 82; in data set [2] it was 1. Also, the “log KOA” value in data set [1] is on record as 9.6. In data set [3] (read-out: LogP), the logP came to 8.1.

Consider `Clc1cc(Cl)c(Cl)c(Cl)c1Cl` [PENTACHLOROBENZENE], for which the BMF is on record as 16 in the data set filed under Homo sapiens and under 1 in data set [2]. In addition, the “log KOA” value in data set [1] is 6.9. Besides, the lipophilicity (logP) in data set [3] (read-out: LogP) was 5.

`Clc1c(Cl)c(Cl)c(Cl)c(Cl)c1Cl` [PERCHLOROBENZENE]: the results for the BMF (in the data set listed under Homo sapiens; in data set [2]) were 55 and 1.8, respectively. Also, the “log KOA” value in data set [1] came out at 7.7. Also, the logP in data set [3] (read-out: LogP) came to 5.5.

Consider `C=Cc1ccccc1` [STYRENE], for which the BMF (in the data set filed under Homo sapiens; in data set [2]) was under 1 in each case. In addition, the “log KOA” value in data set [1] came out at 4.9. Also, the log partition coefficient (logP) in data set [3] (read-out: LogP) amounted to 2.5.

With `O=S(=O)(c1ccc(Cl)cc1)c1cc(Cl)c(Cl)cc1Cl` [TETRADIFON], the values for the BMF (in the data set listed under Homo sapiens; in data set [2]) were 97 and under 1, respectively. Besides, the “log KOA” value in data set [1] is 11.4. In addition, the log partition coefficient (logP) in data set [3] (read-out: LogP) worked out at 4.6.

Turning to `CCCN(CCC)c1c([N+](=O)[O-])cc(C(F)(F)F)cc1[N+](=O)[O-]` [TRIFLURALIN], the figures for the BMF (in the data set filed under Homo sapiens; in data set [2]) were 28 and under 1, respectively. Further, in data set [1], the “log KOA” value came out at 7.2. For the same compound, the logP in data set [3] (read-out: LogP) was found to be 4.4.
